How the values were obtained:
[1] = molecular target: Sodium-dependent serotonin transporter (Rattus norvegicus, UniProt P31652); assay: Displacement of [3H]-citalopram from SERT in rat cortex tissue measured after 60 mins by microbeta scintillation counting analysis
In short: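 Rat cortex tissue suspension with 1.0 nM [3H]-citalopram in 50 mM Tris pH 7.7, 150 mM NaCl, 5 mM KCl. Incubated 60 min at 24 °C, in duplicate. GF/B filtration, scintillation counting. One-site fit, Ki via Cheng–Prusoff with in-house Kd.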

[2] = molecular target: T1, 5-hydroxytryptamine receptor 1A (Homo sapiens, UniProt P08908); assay: Displacement of [3H]-8-OH-DPAT from recombinant human 5HT1A receptor expressed in CHO cell membranes measured after 60 mins by microbeta scintillation counting analysis
T1 sequence (P08908 whole entry): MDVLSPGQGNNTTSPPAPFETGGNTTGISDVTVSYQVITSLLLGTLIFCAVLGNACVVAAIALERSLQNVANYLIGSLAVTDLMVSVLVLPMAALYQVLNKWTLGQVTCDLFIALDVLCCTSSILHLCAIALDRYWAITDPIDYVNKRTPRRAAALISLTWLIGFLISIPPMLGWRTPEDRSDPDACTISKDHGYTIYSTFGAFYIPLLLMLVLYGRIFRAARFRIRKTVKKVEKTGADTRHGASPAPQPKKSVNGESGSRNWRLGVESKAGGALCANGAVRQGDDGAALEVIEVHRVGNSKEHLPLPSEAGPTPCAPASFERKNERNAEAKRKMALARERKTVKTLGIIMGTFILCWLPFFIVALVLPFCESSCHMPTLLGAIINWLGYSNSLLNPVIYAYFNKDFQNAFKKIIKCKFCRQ

Mus musculus [3] = assay: Inhibition of 8-OH-DPAT-induced hypothermia in CD-1 mouse assessed change in body temperature at 20 mg/kg, ip measured after 60 mins by thermometric method (reference value: -2.4 +/- 0.3 deg C); format: functional, organism-based
Mus musculus [4] = assay: Induction of hypothermia in CD-1 mouse assessed as change in body temperature at 5 mg/kg, ip measured after 90 mins by thermometric method; format: functional, organism-based
In short: (§1)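 Male CD-1 mice (23–40 g), 6–8 per dose, given compound ip in 10% aqueous DMSO (10 mL/kg). Rectal temperature was read by thermometer 30, 60, 90 and 120 min after dosing. Results are expressed as change from basal temperature at experiment start. Analysis by Dunnett's test.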

Mus musculus [5] = assay: Inhibition of 8-OH-DPAT-induced hypothermia in CD-1 mouse assessed change in body temperature at 20 mg/kg, ip measured after 45 mins by thermometric method (reference value: -2.6 +/- 0.2 deg C); format: functional, organism-based
Mus musculus [6] = assay: Induction of hypothermia in CD-1 mouse assessed as change in body temperature at 5 mg/kg, ip measured after 30 mins by thermometric method; format: functional, organism-based; in short: as §1
Mus musculus [7] = assay: Induction of hypothermia in CD-1 mouse assessed as change in body temperature at 5 mg/kg, ip measured after 120 mins by thermometric method; format: functional, organism-based; in short: as §1
Mus musculus [8] = assay: Induction of hypothermia in CD-1 mouse assessed as change in body temperature at 20 mg/kg, ip measured after 30 mins by thermometric method; format: functional, organism-based; in short: as §1
Mus musculus [9] = assay: Inhibition of 8-OH-DPAT-induced hypothermia in CD-1 mouse assessed change in body temperature at 20 mg/kg, ip measured after 30 mins by thermometric method (reference value: -2.4 +/- 0.2 deg C); format: functional, organism-based
D(2) dopamine receptor = D(2) dopamine receptor (Homo sapiens, UniProt P14416); assay: Displacement of [3H]-raclopride from recombinant human D2 receptor expressed in HEK293 cells measured after 1 hr by microbeta scintillation counting analysis; format: cell-based
Mus musculus [10] = assay: Induction of hypothermia in CD-1 mouse assessed as change in body temperature at 20 mg/kg, ip measured after 90 mins by thermometric method; format: functional, organism-based; in short: as §1
Mus musculus [11] = assay: Induction of hypothermia in CD-1 mouse assessed as change in body temperature at 20 mg/kg, ip measured after 120 mins by thermometric method; format: functional, organism-based; in short: as §1
[12] = Half life in human liver microsomes at 1 uM by LC-MS analysis; format: ADME, Microsome
In short: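 Compound at 1 μM incubated at 37 °C with 1 mg/mL pooled human liver microsomes and 100 μM NADPH in 0.1 M potassium phosphate pH 7.4, after 5-min preincubation. Samples taken at 0, 5, 10, 15, 30 min and quenched in ice-cold acetonitrile with buspirone internal standard. No-NADPH controls were run. Parent measured by LC-ESI(+)-MS of [M+H+]; half-life reported.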

Mus musculus [13] = assay: Induction of hypothermia in CD-1 mouse assessed as change in body temperature at 20 mg/kg, ip measured after 60 mins by thermometric method; format: functional, organism-based; in short: as §1
Mus musculus [14] = assay: Induction of hypothermia in CD-1 mouse assessed as change in body temperature at 5 mg/kg, ip measured after 60 mins by thermometric method; format: functional, organism-based; in short: as §1
[15] = molecular target: 5-hydroxytryptamine receptor 7 (Homo sapiens, UniProt P34969); assay: Displacement of [3H]-5-CT from recombinant human 5HT7 receptor expressed in HEK293 cells measured after 1 hr by microbeta scintillation counting analysis; format: cell-based
Mus musculus [16] = assay: Inhibition of 8-OH-DPAT-induced hypothermia in CD-1 mouse assessed change in body temperature at 20 mg/kg, ip measured after 15 mins by thermometric method (reference value: -1.9 +/- 0.2 deg C); format: functional, organism-based
[17] = molecular target: 5-hydroxytryptamine receptor 2A (Homo sapiens, UniProt P28223); assay: Displacement of [3H]-ketanserin from recombinant human 5HT2A receptor expressed in HEK293 cells measured after 1.5 hrs by microbeta scintillation counting analysis; format: cell-based
[18] = molecular target: 5-hydroxytryptamine receptor 6 (Homo sapiens, UniProt P50406); assay: Displacement of [3H]-LSD from recombinant human 5HT6 receptor expressed in HEK293 cells measured after 1 hr by microbeta scintillation counting analysis; format: cell-based
Mus musculus [19] = assay: Induction of hypothermia in CD-1 mouse assessed as change in body temperature at 20 mg/kg, ip measured after 30 mins in presence of WAY100635 by thermometric method; format: functional, organism-based
Mus musculus [20] = assay: Induction of hypothermia in CD-1 mouse assessed as change in body temperature at 20 mg/kg, ip measured after 60 mins in presence of WAY100635 by thermometric method; format: functional, organism-based

Chain of Sodium-dependent serotonin transporter (P31652 whole entry): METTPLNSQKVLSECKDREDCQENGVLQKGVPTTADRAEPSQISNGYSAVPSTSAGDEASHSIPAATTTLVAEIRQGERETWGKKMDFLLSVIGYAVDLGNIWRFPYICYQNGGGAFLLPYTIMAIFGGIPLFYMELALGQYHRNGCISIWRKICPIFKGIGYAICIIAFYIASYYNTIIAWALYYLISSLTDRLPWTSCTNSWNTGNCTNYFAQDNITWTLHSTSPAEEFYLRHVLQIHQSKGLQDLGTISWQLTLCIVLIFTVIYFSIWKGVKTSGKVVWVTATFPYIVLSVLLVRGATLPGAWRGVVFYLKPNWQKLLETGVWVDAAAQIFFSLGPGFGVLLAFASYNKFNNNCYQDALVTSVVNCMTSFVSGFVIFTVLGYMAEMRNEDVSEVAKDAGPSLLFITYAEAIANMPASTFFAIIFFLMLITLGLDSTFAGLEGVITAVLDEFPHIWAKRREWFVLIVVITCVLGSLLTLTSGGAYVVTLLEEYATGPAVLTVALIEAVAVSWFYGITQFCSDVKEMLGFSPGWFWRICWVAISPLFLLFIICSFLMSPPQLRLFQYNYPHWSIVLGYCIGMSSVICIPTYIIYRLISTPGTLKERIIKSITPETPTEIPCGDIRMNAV
Chain of D(2) dopamine receptor (P14416 whole entry): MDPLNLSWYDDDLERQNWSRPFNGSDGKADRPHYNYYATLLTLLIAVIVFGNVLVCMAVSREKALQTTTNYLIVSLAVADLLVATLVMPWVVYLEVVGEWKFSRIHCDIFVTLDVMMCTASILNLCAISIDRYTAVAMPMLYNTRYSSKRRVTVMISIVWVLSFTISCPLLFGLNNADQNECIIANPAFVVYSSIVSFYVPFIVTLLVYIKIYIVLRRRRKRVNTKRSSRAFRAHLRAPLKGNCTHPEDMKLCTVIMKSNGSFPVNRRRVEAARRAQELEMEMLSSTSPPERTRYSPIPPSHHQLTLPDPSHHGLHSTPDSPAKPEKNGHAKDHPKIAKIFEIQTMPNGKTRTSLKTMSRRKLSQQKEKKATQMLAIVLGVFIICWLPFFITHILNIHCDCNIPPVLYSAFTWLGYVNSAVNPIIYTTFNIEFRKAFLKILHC
Chain of 5-hydroxytryptamine receptor 7 (P34969 whole entry): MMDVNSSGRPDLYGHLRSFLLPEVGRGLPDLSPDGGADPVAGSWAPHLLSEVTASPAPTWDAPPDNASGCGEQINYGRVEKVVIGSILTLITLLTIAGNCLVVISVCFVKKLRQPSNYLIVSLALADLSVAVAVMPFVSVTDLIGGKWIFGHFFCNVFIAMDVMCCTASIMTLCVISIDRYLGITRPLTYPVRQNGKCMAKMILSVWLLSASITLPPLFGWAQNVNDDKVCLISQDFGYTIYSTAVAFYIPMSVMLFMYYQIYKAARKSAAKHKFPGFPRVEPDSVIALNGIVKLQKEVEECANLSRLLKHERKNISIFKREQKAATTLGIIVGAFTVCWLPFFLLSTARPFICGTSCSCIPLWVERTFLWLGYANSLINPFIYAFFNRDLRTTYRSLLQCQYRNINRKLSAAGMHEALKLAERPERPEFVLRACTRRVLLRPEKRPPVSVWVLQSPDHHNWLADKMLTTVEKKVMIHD
Chain of 5-hydroxytryptamine receptor 2A (P28223 whole entry): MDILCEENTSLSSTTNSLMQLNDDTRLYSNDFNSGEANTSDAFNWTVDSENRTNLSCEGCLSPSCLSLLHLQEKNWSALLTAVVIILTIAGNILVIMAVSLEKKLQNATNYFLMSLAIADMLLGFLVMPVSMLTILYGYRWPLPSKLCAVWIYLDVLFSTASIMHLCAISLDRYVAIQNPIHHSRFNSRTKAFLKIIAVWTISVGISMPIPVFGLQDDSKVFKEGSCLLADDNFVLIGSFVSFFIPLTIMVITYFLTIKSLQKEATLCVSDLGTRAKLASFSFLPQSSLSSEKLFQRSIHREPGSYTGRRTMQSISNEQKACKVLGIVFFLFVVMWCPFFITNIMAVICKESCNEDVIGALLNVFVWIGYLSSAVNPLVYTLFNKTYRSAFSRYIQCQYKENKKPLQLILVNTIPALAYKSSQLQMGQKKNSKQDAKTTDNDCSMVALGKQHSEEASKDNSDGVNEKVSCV
Chain of 5-hydroxytryptamine receptor 6 (P50406 whole entry): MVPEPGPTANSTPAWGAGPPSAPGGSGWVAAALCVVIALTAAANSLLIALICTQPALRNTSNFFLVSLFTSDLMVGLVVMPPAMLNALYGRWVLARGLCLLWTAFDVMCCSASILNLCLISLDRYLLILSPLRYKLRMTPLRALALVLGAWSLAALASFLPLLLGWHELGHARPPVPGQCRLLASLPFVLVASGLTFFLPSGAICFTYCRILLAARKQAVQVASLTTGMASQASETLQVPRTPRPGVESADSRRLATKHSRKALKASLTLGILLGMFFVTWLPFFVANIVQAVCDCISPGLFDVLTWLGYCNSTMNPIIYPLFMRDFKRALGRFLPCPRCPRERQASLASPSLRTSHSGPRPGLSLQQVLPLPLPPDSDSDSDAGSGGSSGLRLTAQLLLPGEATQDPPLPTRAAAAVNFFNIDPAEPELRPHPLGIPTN

Row | SMILES | Ki [1] | Ki [2] | further results
1 | O=c1c(-c2ccc(F)cc2)c2ccccn2c(=O)n1CCCCN1CCCC(c2c[nH]c3ccc(F)cc23)C1 (configuration not stated) | 30 nM | 147 nM | –
2 | COc1ccc2[nH]cc(C3CCCN(CCCCn4c(=O)c(-c5ccc(Cl)cc5)c5ccccn5c4=O)C3)c2c1 (configuration not stated) | 490 nM | 257 nM | –
3 | O=c1c(-c2ccccc2Cl)c2ccccn2c(=O)n1CCCCN1CCCC(c2c[nH]c3ccccc23)C1 (configuration not stated) | 103 nM | 50 nM | –
4 | O=c1c(-c2ccccc2)c2ccccn2c(=O)n1CCCCN1CCCC(c2c[nH]c3ccc(F)cc23)C1 (configuration not stated) | 8 nM | 209 nM | –
5 | COc1ccc2[nH]cc(C3CCCN(CCCCn4c(=O)c(-c5ccccc5C)c5ccccn5c4=O)C3)c2c1 (configuration not stated) | 87 nM | 476 nM | –
6 | COc1ccc2[nH]cc(C3CCCN(CCCCn4c(=O)c(-c5ccccc5Cl)c5ccccn5c4=O)C3)c2c1 (configuration not stated) | 459 nM | 176 nM | –
7 | Cc1ccccc1-c1c(=O)n(CCCCN2CCCC(c3c[nH]c4ccccc34)C2)c(=O)n2ccccc12 (configuration not stated) | 76 nM | 102 nM | –
8 | O=c1c(-c2ccc(F)cc2)c2ccccn2c(=O)n1CCCCN1CCCC(c2c[nH]c3ccccc23)C1 (configuration not stated) | 46 nM | 46 nM | deltaT (Mus musculus [3]): -1.3 °C; deltaT (Mus musculus [4]): 0.3 °C; deltaT (Mus musculus [5]): -1.3 °C; deltaT (Mus musculus [6]): 0.4 °C; deltaT (Mus musculus [7]): 0.2 °C; deltaT (Mus musculus [8]): -0.2 °C; deltaT (Mus musculus [9]): -1.2 °C; Ki (D(2) dopamine receptor): 963 nM; deltaT (Mus musculus [10]): 0.2 °C; deltaT (Mus musculus [11]): 0.1 °C; half-life at 1 µM [12]: 5.53 min; deltaT (Mus musculus [13]): 0.5 °C; deltaT (Mus musculus [14]): 0.4 °C; Ki [15]: 1440 nM; deltaT (Mus musculus [16]): -1.2 °C; Ki [17]: 435 nM; Ki [18]: 697 nM
9 | COc1ccccc1-c1c(=O)n(CCCCN2CCCC(c3c[nH]c4ccc(F)cc34)C2)c(=O)n2ccccc12 (configuration not stated) | 118 nM | 80 nM | –
10 | COc1ccccc1-c1c(=O)n(CCCCN2CCCC(c3c[nH]c4ccccc34)C2)c(=O)n2ccccc12 (configuration not stated) | 411 nM | 132 nM | –
11 | Cc1ccc(-c2c(=O)n(CCCCN3CCCC(c4c[nH]c5ccc(F)cc45)C3)c(=O)n3ccccc23)cc1 (configuration not stated) | 135 nM | 136 nM | –
12 | COc1ccc2[nH]cc(C3CCCN(CCCCn4c(=O)c(-c5ccccc5F)c5ccccn5c4=O)C3)c2c1 (configuration not stated) | 1670 nM | 130 nM | –
13 | O=c1c(-c2ccc(Cl)cc2)c2ccccn2c(=O)n1CCCCN1CCCC(c2c[nH]c3ccc(F)cc23)C1 (configuration not stated) | 86 nM | 155 nM | –
14 | O=c1c(-c2ccccc2F)c2ccccn2c(=O)n1CCCCN1CCCC(c2c[nH]c3ccc(F)cc23)C1 (configuration not stated) | 115 nM | 218 nM | –
15 | COc1ccc2[nH]cc(C3CCCN(CCCCn4c(=O)c(-c5ccccc5)c5ccccn5c4=O)C3)c2c1 (configuration not stated) | 248 nM | 261 nM | –
16 | Cc1ccccc1-c1c(=O)n(CCCCN2CCCC(c3c[nH]c4ccc(F)cc34)C2)c(=O)n2ccccc12 (configuration not stated) | 338 nM | 376 nM | –
17 | COc1ccc2[nH]cc(C3CCCN(CCCCn4c(=O)c(-c5ccc(F)cc5)c5ccccn5c4=O)C3)c2c1 (configuration not stated) | 192 nM | 281 nM | –
18 | COc1ccc2[nH]cc(C3CCCN(CCCCn4c(=O)c(-c5ccc(C)cc5)c5ccccn5c4=O)C3)c2c1 (configuration not stated) | 173 nM | 333 nM | –
19 | COc1ccc2[nH]cc(C3CCCN(CCCCn4c(=O)c(-c5ccccc5OC)c5ccccn5c4=O)C3)c2c1 (configuration not stated) | 386 nM | 69 nM | –
20 | O=c1c(-c2ccc(Cl)cc2)c2ccccn2c(=O)n1CCCCN1CCCC(c2c[nH]c3ccccc23)C1 (configuration not stated) | 82 nM | 294 nM | –
21 | Cc1ccc(-c2c(=O)n(CCCCN3CCCC(c4c[nH]c5ccccc45)C3)c(=O)n3ccccc23)cc1 (configuration not stated) | 207 nM | 63 nM | –
22 | COc1ccc(-c2c(=O)n(CCCCN3CCCC(c4c[nH]c5ccccc45)C3)c(=O)n3ccccc23)cc1 (configuration not stated) | 41 nM | 42 nM | deltaT (Mus musculus [4]): 0.4 °C; deltaT (Mus musculus [6]): 0.3 °C; deltaT (Mus musculus [7]): 0.5 °C; deltaT (Mus musculus [8]): -1.6 °C; Ki (D(2) dopamine receptor): 1130 nM; deltaT (Mus musculus [10]): 0 °C; deltaT (Mus musculus [11]): 0.3 °C; half-life at 1 µM [12]: 7.4 min; deltaT (Mus musculus [13]): 0.3 °C; deltaT (Mus musculus [19]): -1.4 °C; deltaT (Mus musculus [14]): 0.4 °C; Ki [15]: 1920 nM; deltaT (Mus musculus [20]): -0.7 °C; Ki [17]: 21 nM; Ki [18]: 1710 nM
23 | O=c1c(-c2ccccc2Cl)c2ccccn2c(=O)n1CCCCN1CCCC(c2c[nH]c3ccc(F)cc23)C1 (configuration not stated) | 255 nM | 378 nM | –
24 | O=c1c(-c2ccccc2F)c2ccccn2c(=O)n1CCCCN1CCCC(c2c[nH]c3ccccc23)C1 (configuration not stated) | 240 nM | 53 nM | –
25 | COc1ccc(-c2c(=O)n(CCCCN3CCCC(c4c[nH]c5ccc(F)cc45)C3)c(=O)n3ccccc23)cc1 (configuration not stated) | 27 nM | 140 nM | –

From ChEMBL document CHEMBL4400523, “Synthesis of novel pyrido[1,2-c]pyrimidine derivatives with rigidized tryptamine moiety as potential SSRI and 5-HT1A receptor ligands” (Eur J Med Chem, 2019)
